Experimental data from different studies.
Compare with care: the assays were run in different laboratories.
Target: Macrophage-stimulating protein receptor (MST1R, Homo sapiens, UniProt Q04912)

The remaining activity of `CC(C)(C)c1cc(C=C(C#N)C#N)cc(Br)c1O` is reported as 105% (enzyme activity, inhibitor; 0.5 µM).
For `C#Cc1n[nH]c2c(-c3cn([C@@H](C)c4ccccc4)c(=O)[nH]c3=O)cc(F)cc12`, the inhibition was 38.6% (enzyme activity, inhibitor; 0.1 µM).
`Cc1nn(C)cc1-c1nc2c(N3CCN(Cc4ccc(Cl)cc4)CC3)c(Cl)cnc2[nH]1` has a remaining binding of 100% (binding, competition with immobilised ligand; 1 µM).
`O=c1[nH]c2ccccc2n1C1CCN(Cc2ccc(-c3[nH]c4cc5ncnc5cc4nc3-c3ccccc3)cc2)CC1` gave a remaining signal of 111% (cell-free assay; 0.5 µM).
The inhibition of `COc1cc(Nc2ncc(F)c(Nc3ccc4c(n3)NC(=O)C(C)(C)O4)n2)cc(OC)c1OC` is reported as 100% (binding, competition with immobilised ligand; 10 µM).
With `C#Cc1n[nH]c2c(-c3cn([C@@H](C)c4ccccn4)c(=O)[nH]c3=O)cc(F)cc12` the inhibition was 47.6% (enzyme activity, inhibitor; 0.1 µM).
The inhibition of `Cn1cc(-c2cc(F)cc(N3CCn4c(cc5c4CCCC5)C3=O)c2CO)cc(Nc2ccc(N3CCN(C4COC4)CC3)cn2)c1=O` is reported as 8% (enzyme activity, inhibitor; 0.1 µM).
`Cn1cncc1[C@@](O)(COc1ccc(C#N)cc1-c1ccc(OC(F)(F)F)cc1)c1ccc(C#N)cc1` has a remaining binding of 100% (cell-free assay, competition with immobilised ligand; 1 µM).
The inhibition of `Cn1cc(-c2cccc(N3CCc4c(sc5c4CC(C)(C)C5)C3=O)c2CO)cc(Nc2ccncn2)c1=O` is reported as 11% (enzyme activity, inhibitor; 1 µM).
With `N#CC1(c2ccccn2)CCN(Cc2cc(C(=O)O)c(=O)n3ccccc23)CC1` the remaining binding was 100% (cell-free assay, competition with immobilised ligand; 1 µM).
`COc1ncccc1-c1cnn2ccc(N3CCN(C(=O)OC(C)C)CC3)nc12` gave a remaining binding of 100% (binding, competition with immobilised ligand; 1 µM).
